PMC3000598 (Phytochemistry letters, 2008)

Key:
[1] = test system: 5-LOX catalyzed LTB4 formation; assay: In vitro assay for leukotriene; type: cell-based; settings: Homo sapiens, Leukocyte, 10 min, read-out: IC50 5-LOX mediated LTB4 formation
In short: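 Human venous-blood polymorphonuclear leukocytes isolated by sedimentation rate and lysis tolerance; viability checked by 0.4% trypan blue. Cells (4500 cells/mL) were incubated with the ethanol-dissolved test compound, CaCl2, A23187 and arachidonic acid for 10 min at 37 °C with shaking. The reaction was stopped with 10% HCO2H, and LTB4 was measured by competitive EIA.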

[2] = test system: 5-LOX; settings: cellular as well as cell-free assays; ref Albert et al. (2002); cited from earlier work
[3] = test system: COX-1; settings: cellular as well as cell-free assays; ref Albert et al. (2002); cited from earlier work

SMILES: CC(c1cc2ccccc2s1)N(O)C(N)=O (stereo not drawn) [Zileuton]
- IC50 [1]: 5 µM

SMILES: CC(C)=CCC[C@]1(C)[C@@H](CC=C(C)C)C[C@@]2(CC=C(C)C)C(=O)[C@]1(C(=O)C(C)C)C(=O)C(CC=C(C)C)=C2O [hyperforin]
- 5-LOX inhibition [2]: dual COX-1/5-LOX inhibitor
- COX-1 inhibition [3]: dual COX-1/5-LOX inhibitor
